Data on three compounds can be found in ChEMBL document CHEMBL1157584, “Discovery of 4-amino-1-(7H-pyrrolo[2,3-d]pyrimidin-4-yl)piperidine-4-carboxamides as selective, orally active inhibitors of protein kinase B (Akt)” (J Med Chem, 2010).

In brackets after ≈: the same amount, converted by molar mass. Some results are limits rather than exact numbers.

In data set [1] the test system is Mus musculus. Put plainly: Half life in mouse at 5 mg/kg, iv. The data set is classed as ADME, organism-based. Further details: dose 5 mg/kg, route intravenous. The settings on record: in vivo.
Data set [2] in a line: Oral bioavailability in mouse at 5 mg/kg. The data set is classed as ADME, organism-based. The settings on record: in vivo.
Data set [3] in a line: Plasma concentration in CrTac:Ncr-Fox1 (nu) athymic mouse bearing human U87MG cells at 200 mg/kg, po single dose after 4 hrs. The class given is ADME, organism-based, U-87MG ATCC. More on the design: dose 200 mg/kg, route oral. The gist of the method:
(§1)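 U87MG xenograft-bearing athymic mice given a single oral dose of 200 mg/kg. Compound levels measured in plasma and tumor samples 4 h after dosing.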

For data set [4], the system named is Mus musculus. Put plainly: Plasma clearance in mouse at 5 mg/kg, iv. The data set is classed as ADME, organism-based. Further details: dose 5 mg/kg, route intravenous. The conditions noted are these: in vivo.
In data set [5] the test system is Mus musculus. Put plainly: Volume of distribution at steady state in mouse at 5 mg/kg, iv. The class given is ADME, organism-based. More on the design: dose 5 mg/kg, route intravenous. The conditions noted are these: in vivo. The method, boiled down:
(§2)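 Mice received a single iv dose, and plasma drug levels were followed over time. Pharmacokinetic parameters, including Vss in L, were fitted to model 201 with default settings.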

A short description of data set [6]: Drug level in CrTac:Ncr-Fox1 (nu) athymic mouse tumor bearing human U87MG cells at 200 mg/kg, po single dose after 4 hrs. The class given is ADME, organism-based, Neoplasm, U-87MG ATCC. Further details: dose 200 mg/kg, route oral. The conditions noted are these: read-out: Drug uptake. The gist of the method:
as §1

For data set [7], the system named is Mus musculus. Put plainly: Plasma clearance in mouse at 25 mg/kg, iv. The class given is ADME, organism-based. The conditions noted are these: in vivo. More on the design: dose 25 mg/kg, route intravenous.
Data set [8] can be described thus: Solubility in aqueous buffer at pH 7.0. The data set is classed as physicochemical.
Data set [9] in a line: Solubility in aqueous buffer at pH 6.5. The data set is classed as physicochemical.
For data set [10], the system named is Mus musculus. Put plainly: Plasma clearance in mouse at 10 mg/kg, iv. The class given is ADME, organism-based. More on the design: dose 10 mg/kg, route intravenous. The conditions noted are these: in vivo.
The subject of data set [11] is Mus musculus. Put plainly: Half life in mouse at 10 mg/kg, iv. The settings on record: in vivo. The class given is ADME, organism-based. Further details: dose 10 mg/kg, route intravenous.
Data set [12] can be described thus: Oral bioavailability in mouse at 10 mg/kg. The class given is ADME, organism-based. The conditions noted are these: in vivo.
The subject of data set [13] is Mus musculus. Put plainly: Volume of distribution at steady state in mouse at 10 mg/kg, iv. The class given is ADME, organism-based. Further details: dose 10 mg/kg, route intravenous. The settings on record: in vivo. The gist of the method: as §2

A word on the bioavailability: it is the share of a dose that reaches the circulation, judged against a reference dose that is usually intravenous. High values mean much systemic uptake, low ones little systemic uptake. One may read the Vdss as the apparent volume that relates the amount in the body to the concentration in plasma or blood. Low readings indicate confinement near the circulation, high ones extensive tissue distribution. `NC1(C(=O)NCc2ccc(Cl)cc2)CCN(c2ncnc3[nH]ccc23)CC1` gave a t1/2 in the data set on Mus musculus [1] of 54 min. In data set [2], this compound showed a bioavailability of 58%. Also, the concentration at 4 h was determined as 20 µM in data set [3] and 43 µM in data set [6]. The CL in the data set with Mus musculus [4] was 0.08 L/h. The same compound returned a distribution volume (Vdss) with Mus musculus [5] of 0.06 L.
The term solubility denotes the concentration that dissolves in the medium under given conditions. A low value points to a poorly soluble substance. Consider `NC1(Cc2ccc(Cl)cc2)CCN(c2ncnc3[nH]ccc23)CC1`, for which the CL in the data set on Mus musculus [7] was found to be 0.33 L/h. The solubility entry in data set [8] is “Insoluble”; in [9] it was 260 µg/mL (≈ 761 µM).
In turn, `CC(C)(C)c1ccc(CC2(N)CCN(c3ncnc4[nH]ccc34)CC2)cc1` showed a CL with Mus musculus [10] of 0.31 L/h. In the data set with Mus musculus [11], this compound gave a t1/2 of 47.4 min. Further, the bioavailability in data set [12] was less than 1%. Moreover, the Vdss in the data set on Mus musculus [13] turned out to be 0.27 L.
